Measured values taken from article PMC2099187 (The Journal of Cell Biology, 2007).
Entries after “also recorded” stand apart in the source; their conditions may differ. One block for each compound: values may come before it. Where a SMILES comes first, the peptide text is derived from it.

Legend:
[1] = target: T1, recombinant human (rh) ECE-1 (Homo sapiens, UniProt P42892); test: Peptide degradation by rhECE-1; format: biochemical; conditions: for Degradation of peptide by 83 nM rhECE-1 at pH 5.5 or 7.4: 50 mM MES-KOH pH 5.5 or 50 mM Tris-HCl pH 7.4, up to 480 min
T1 sequence (P42892 1-770): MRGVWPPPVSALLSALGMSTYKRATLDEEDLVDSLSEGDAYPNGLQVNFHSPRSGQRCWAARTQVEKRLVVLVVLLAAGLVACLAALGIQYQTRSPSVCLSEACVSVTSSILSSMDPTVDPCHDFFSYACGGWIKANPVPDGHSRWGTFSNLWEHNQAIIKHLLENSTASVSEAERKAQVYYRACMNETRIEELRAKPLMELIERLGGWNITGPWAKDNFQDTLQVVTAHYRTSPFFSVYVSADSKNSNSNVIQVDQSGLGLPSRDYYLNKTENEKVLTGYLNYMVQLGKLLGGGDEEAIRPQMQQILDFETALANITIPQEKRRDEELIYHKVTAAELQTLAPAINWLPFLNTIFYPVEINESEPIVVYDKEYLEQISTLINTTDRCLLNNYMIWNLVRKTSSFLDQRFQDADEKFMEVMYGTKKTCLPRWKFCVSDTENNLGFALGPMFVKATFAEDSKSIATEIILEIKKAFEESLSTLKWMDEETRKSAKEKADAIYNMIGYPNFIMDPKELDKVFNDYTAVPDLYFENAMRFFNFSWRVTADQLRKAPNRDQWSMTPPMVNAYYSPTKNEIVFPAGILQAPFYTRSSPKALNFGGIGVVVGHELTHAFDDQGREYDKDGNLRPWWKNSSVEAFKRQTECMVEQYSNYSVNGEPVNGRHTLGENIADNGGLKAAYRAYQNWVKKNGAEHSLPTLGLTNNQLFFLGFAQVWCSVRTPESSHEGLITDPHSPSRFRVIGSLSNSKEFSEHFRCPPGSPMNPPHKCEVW
How it was run: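 Where used, the ECE-1 inhibitor (100 μM) was preincubated with enzyme on ice for 30 min at matching pH before substrate was added. Products were resolved by reversed-phase HPLC and identified by MALDI TOF/TOF mass spectrometry.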

[2] = tested on: HEK cells; test: BK-induced Ca2+ signaling, desensitization and resensitization; format: cell-based, human; conditions: SM-19712 10 μM; for Effect on response to a single BK challenge ([Ca2+]i): BK 100 nM, thiorphan 1 μM, phosphoramidon 1 μM
How it was run: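 HEK cells with native B2R were loaded with Fura-2AM and [Ca2+]i read at 37°C, on coverslips or in suspension. Cells were preincubated with BK 100 nM or vehicle (10 min, 37°C), washed, recovered 0–120 min, then rechallenged with BK 100 nM. SM-19712 10 μM, bafilomycin A1 0.15 or 1 μM, or DMSO was preincubated 20–60 min and kept in buffers throughout.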

[3] = tested on: rhECE-1; test: rhECE-1; conditions: human, 37°C, up to 720 min
[4] = tested on: HEK-CLR-RAMP1 cells; test: Endocytosis and degradation of internalized 125I-His8-CGRP; format: cell-based, human; conditions: 30 min after internalization; SM-19712 10 μM, bafilomycin A1 0.15 or 1 μM
[5] = tested on: HEK-CLR-RAMP1+βARR2-GFP cells; test: Trafficking and colocalization of β-arrestin2-GFP and CLR/RAMP1; format: cell-based, human; conditions: recovery up to 4 h in CGRP-free medium
How it was run: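 HEK-CLR-RAMP1 cells transiently transfected with β-arrestin2-GFP had surface CLR (HA11) and RAMP1 (Myc) labelled. Cells were given CGRP (2 min to 1 h), washed, and recovered in CGRP-free medium for 1–4 h. SM-19712 10 μM, bafilomycin A1 0.15 or 1 μM, or DMSO was preincubated 20–60 min and kept throughout. After PFA fixation and confocal imaging, β-arrestin2/CLR endosomal colocalization coefficient was measured at 4 h recovery.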

[6] = tested on: HEK-AT1AR cells; test: Resensitization of ATII-induced Ca2+ signaling; format: cell-based, human; conditions: ATII 100 nM 1 h 37°C, wash, 2 h recovery, challenge 100 nM; unpublished data; mean ± SE
How it was run: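 HEK-AT1AR cells were exposed to ATII (100 nM) or vehicle for 1 h at 37°C, washed, and allowed to recover in agonist-free medium at 37°C. They were then rechallenged with ATII (100 nM) while [Ca2+]i was measured. The [Ca2+]i change is expressed as % of the vehicle-pretreated response. Inhibitor (10 μM) or DMSO was preincubated 20–60 min and kept in buffers throughout. Mean ± SE, n ≥ 3.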

[7] = target: CLR/RAMP1 (Rattus norvegicus, UniProt Q63118+Q9JJ74); test: pH dependency of 125I-CGRP binding to CLR/RAMP1 membranes; conditions: pH 5.5, relative to pH 7.5 (100%)
Chain of CLR/RAMP1 (Q63118 24-464): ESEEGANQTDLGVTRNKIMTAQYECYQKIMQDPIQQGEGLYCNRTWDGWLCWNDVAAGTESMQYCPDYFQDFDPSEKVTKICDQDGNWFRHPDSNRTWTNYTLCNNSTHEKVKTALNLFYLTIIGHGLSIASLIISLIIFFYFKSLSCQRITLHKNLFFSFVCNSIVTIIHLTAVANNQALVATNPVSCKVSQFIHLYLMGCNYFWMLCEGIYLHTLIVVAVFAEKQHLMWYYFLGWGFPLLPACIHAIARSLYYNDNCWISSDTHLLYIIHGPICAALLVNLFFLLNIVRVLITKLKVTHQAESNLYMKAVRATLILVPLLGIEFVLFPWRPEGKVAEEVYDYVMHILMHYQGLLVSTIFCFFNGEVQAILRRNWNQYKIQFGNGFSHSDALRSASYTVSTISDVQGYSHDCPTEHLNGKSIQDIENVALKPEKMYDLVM
Chain of CLR/RAMP1 (Q9JJ74 27-148): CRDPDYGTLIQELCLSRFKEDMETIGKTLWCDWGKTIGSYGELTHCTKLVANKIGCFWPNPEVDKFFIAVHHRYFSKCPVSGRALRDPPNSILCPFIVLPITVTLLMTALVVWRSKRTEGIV

[8] = tested on: HEK-CLR-RAMP1 cells; test: CGRP-induced Ca2+ signaling, desensitization and resensitization; format: cell-based, human
How it was run: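 HEK-CLR-RAMP1 cells were loaded with Fura-2AM; [Ca2+]i read at 37°C. Single challenge used CGRP 30 nM. For desensitization/resensitization: CGRP 100 nM or vehicle (1 h, 37°C), wash, 0–6 h recovery, CGRP 30 nM rechallenge. Variants: SM-19712 10 μM (20–60 min preincubation, kept throughout); ECE-1 or non-targeting siRNA pools, 72 h; transient ECE-1a-d-GFP. Response given as % of vehicle-treated cells, n ≥ 3.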

[9] = tested on: SK-N-MC cells; test: CGRP-induced Ca2+ signaling, desensitization and resensitization; format: cell-based, human; conditions: challenge 100 nM
How it was run: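 SK-N-MC cells (endogenous CLR/RAMP1) were loaded with Fura-2AM for [Ca2+]i at 37°C. Single challenge used CGRP 100 nM. Desensitization: CGRP 100 nM or vehicle (1 h, 37°C), wash, CGRP-free recovery (4 h for resensitization), then CGRP 100 nM rechallenge. SM-19712 10 μM or DMSO was preincubated 20–60 min and kept throughout. Response was expressed as % of vehicle-treated cells.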

[10] = tested on: HEK-CLR-RAMP1 cells expressing ECE-1c-HSV; test: Cell surface ECE-1c-HSV by flow cytometry; format: cell-based, human; conditions: CGRP 100 nM, 30 min, 37°C
How it was run: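 HEK-CLR-RAMP1 cells transiently expressing ECE-1c-HSV were bound with goat anti-HSV (1 h, 4°C), washed, and exposed to CGRP 100 nM or vehicle (30 min, 37°C). They were then stained with FITC anti-goat (1:200, 1 h, 4°C) and analysed by flow cytometry. Secondary-only background was subtracted; surface signal was expressed relative to 4°C cells (100%).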

[11] = peptide 250 μM, rhECE-1 83 nM, 37°C, HPLC

Compound: angiotensin II (DRVYIHPF; Angiotensin-2; UniProt P01019 25-32, looked up) [ATII]
- Degradation of peptide by 83 nM rhECE-1 at pH 5.5 or 7.4 [1, 11]: no detectable degradation at up to 480 min

Compound: O=C(O)CNC(=O)C(CS)Cc1ccccc1 (centres unmarked) [thiorphan]
- Effect on response to a single BK challenge ([Ca2+]i) [2]: did not affect responses to a single BK challenge

Compound: CC(C)C[C@H](NP(=O)(O)O[C@@H]1O[C@@H](C)[C@H](O)[C@@H](O)[C@H]1O)C(=O)N[C@@H](Cc1c[nH]c2ccccc12)C(=O)O [phosphoramidon]
- Effect on response to a single BK challenge ([Ca2+]i) [2]: did not affect responses to a single BK challenge

- Degradation of peptide by 83 nM rhECE-1 at pH 5.5 or 7.4 [1, 11]: degraded BK at pH 5.5 and 7.4
- pH dependence of the rate of degradation by rhECE-1 ([1]; rhECE-1 83 nM, pH 5.5 versus pH 7.4, 37°C, HPLC): faster at pH 5.5
Compound: NC(N)=NCCC[C@H](NC(=O)[C@H](Cc1ccccc1)NC(=O)[C@@H]1CCCN1C(=O)[C@H](CO)NC(=O)[C@H](Cc1ccccc1)NC(=O)CNC(=O)[C@@H]1CCCN1C(=O)[C@@H]1CCCN1C(=O)[C@@H](N)CCCN=C(N)N)C(=O)O [BK, bradykinin] (H-RPPGFSPFR-OH)

Compound: SCNTATCVTHRLAGLLSRSGGVVKDNFVPTNVGSEAF-NH2
- cleaved bond [3]: Gly14-Leu15, major; also recorded: Lys24-Asp25, major; also recorded: Asn26-Phe27, major

Compound: CO/C1=C\C(C)=C\[C@@H](C)[C@@H](O)[C@@H](C)C/C(C)=C/C=C/[C@H](OC)[C@@H]([C@@H](C)[C@@H](O)[C@H](C)[C@@]2(O)C[C@@H](O)[C@H](C)[C@@H](C(C)C)O2)OC1=O [bafilomycin A1]
- Effect on degradation of internalized 125I-His8-CGRP [4]: prevented degradation
- Effect on localization of CLR (RAMP1) and β-arrestin2 during recovery [5]: caused retention of CLR, RAMP1, and β-arrestin2 in endosomes for up to 4 h recovery
- Effect on desensitization of BK-induced Ca2+ signaling ([2]; bafilomycin A1 0.15 or 1 μM): had no effect
- Effect on resensitization of BK-induced Ca2+ signaling ([2]; bafilomycin A1 0.15 or 1 μM, 0–120 min recovery): had no effect

Compound: angiotensin II [ATII]
- Resensitization of ATII-induced Ca2+ signaling at 2 h [6]: 96 ± 3%

Compound: angiotensin (AT) I (DRVYIHPFHL; Angiotensin-1; UniProt P01019 25-34, looked up) [ATI]
- Degradation of peptide by 83 nM rhECE-1 at pH 5.5 or 7.4 [1, 11]: degraded ATI under the same conditions

- Peptide bound to CLR/RAMP1 at endosomal pH 5.5 [7]: ~20%
Compound: Calcitonin gene-related peptide [CGRP]
- Bonds hydrolysed by rhECE-1 (major products separated by HPLC) ([1]; pH 5.5, products CGRP[15–26], CGRP[27–37], CGRP[1–24], CGRP[1–26]): Gly^14-Leu^15, Lys^24-Asp^25, and Asn^26-Phe^27
- Degradation of peptide by rhECE-1 at endosomal pH 5.5 ([1]; peptide 250 μM, rhECE-1 83 or 415 nM, 37°C, 50 mM MES-KOH pH 5.5, 0–720 min, reversed-phase HPLC): degraded CGRP in a concentration-dependent manner
- Degradation of peptide by rhECE-1 at extracellular fluid pH 7.4 ([1]; peptide 250 μM, rhECE-1, 37°C, 50 mM Tris-HCl pH 7.4, reversed-phase HPLC): minimal
- Desensitization of CGRP-induced Ca2+ signals by preincubation with agonist ([8]; CGRP 100 nM 1 h 37°C, 0 h recovery, challenge 30 nM): complete desensitization
- Resensitization of responses to CGRP in cells with active ECE-1 ([8]; CGRP 100 nM 1 h, wash, 0–6 h recovery, challenge 30 nM): fully resensitized at 4–6 h recovery
- Resensitization of CGRP-induced Ca2+ signaling, HEK cells expressing CLR/RAMP1 alone (control) ([8]; after 2 h recovery, mean ± SE): 33 ± 2%
- Resensitization of CGRP-induced Ca2+ signaling, cells overexpressing ECE-1c ([8]; at 2 h recovery, mean ± SE): 75 ± 5%
- Desensitization of responses to CGRP by preincubation with agonist ([9]; CGRP 100 nM 1 h 37°C): completely desensitized
- Resensitization of responses to CGRP ([9]; after 4 h recovery, mean ± SE): 54 ± 5%
- Effect on constitutive endocytosis of ECE-1c-HSV (cell surface ECE-1c) [10]: did not affect this endocytosis
